Consider two compounds from ChEMBL document CHEMBL1629439, “High-throughput identification of antibacterials against methicillin-resistant Staphylococcus aureus (MRSA) and the transglycosylase” (Bioorg Med Chem, 2010).

A short description of assay [1]: Inhibition of transglycosylase in Staphylococcus aureus ATCC 33592 assessed as inhibition of NBD- labelled lipid II polymerization. The method, boiled down:
(§1)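 100 µM NBD-labelled lipid II incubated 30 min with full-length PBP (EC, SA or Mtb) and 10 ng/µl N-acetylmuramidase in 50 mM Tris-HCl pH 8.0, 10 mM MgCl2, 0.1% Triton X-100, 10% DMSO, 15% MeOH. Supernatant run on anion-exchange HPLC with 20 mM–0.5 M ammonium acetate gradient. Inhibition calculated from substrate peak-area percentage. IC50 determined. S. aureus strains share one SA enzyme.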

A short description of assay [2]: Inhibition of Mycobacterium tuberculosis transglycosylase assessed as inhibition of NBD- labelled lipid II polymerization. The essentials: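 Full-length PBP incubated 30 min with 100 µM NBD-labelled lipid II, 10 ng/µl N-acetylmuramidase in 50 mM Tris-HCl pH 8.0, 10 mM MgCl2, 0.1% Triton X-100, 10% DMSO, 15% MeOH; supernatant on anion-exchange HPLC, ammonium acetate gradient (20 mM–0.5 M); inhibition from substrate peak area percentage.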

Assay [3] has as its system Staphylococcus aureus. The experiment in a line: Antimicrobial activity against wild-type Staphylococcus aureus ATCC 29213 after 18 to 24 hrs by alamar blue assay. The note with it: Staphylococcus aureus, ATCC 29213. (Alamar Blue is a resazurin reagent that responds to reducing activity.)
Assay [4] can be described thus: Inhibition of transglycosylase in Staphylococcus aureus isolate Sa-OXA-R2 assessed as inhibition of NBD- labelled lipid II polymerization. The essentials:
as §1

A short description of assay [5]: Inhibition of transglycosylase in Staphylococcus aureus ATCC 29213 assessed as inhibition of NBD- labelled lipid II polymerization. The essentials: as §1
Assay [6] relates to Staphylococcus aureus. The experiment in a line: Antimicrobial activity against methicillin-resistant Staphylococcus aureus isolate NTUH4722 after 18 to 24 hrs by alamar blue assay. Type of assay: functional. The essentials:
(§2)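 Broth microdilution per NCCLS standard, Mueller-Hinton broth, 8-point twofold dilutions; exponentially growing cells at 5 10^5 cells/ml with compound, 18–24 h at 37 C; 20% Alamar blue added, fluorescence read; MIC90 taken as lowest concentration preventing at least 90% growth.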

For assay [7], the system named is Mycolicibacterium smegmatis. The experiment in a line: Antimicrobial activity against Mycobacterium smegmatis BCRC 11565 after 18 to 24 hrs by alamar blue assay. Type of assay: functional. The note with it: Mycolicibacterium smegmatis, BCRC 11565. The method, boiled down:
(§3)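 Broth microdilution per NCCLS in Mueller-Hinton broth, 8-point twofold dilutions, 384-well format. Exponential-phase cells at 5 × 10^5 cells/ml incubated with compound 18–24 h at 37 °C, then 20% Alamar blue added and fluorescence read. MIC90 taken as the lowest concentration preventing at least 90% bacterial growth.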

The nature of assay [8]: Inhibition of transglycosylase in Escherichia coli ATCC […] assessed as inhibition of NBD- labelled lipid II polymerization. The essentials:
as §1

Assay [9] in a line: Displacement of fluorescein-labeled moenomycin from transglycosylase in Escherichia coli ATCC […] assessed as inhibition of lipid II polymerization after 30 mins by fluorescence anisotropy binding assay. On the set-up: species or system Staphylococcus aureus. The method, boiled down:
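Full-length bifunctional PBP (TGase) at 10 µg/ml mixed with 100 nM fluorescent moenomycin in 10 mM Tris, 100 mM NaCl, pH 8.0, in 1536-well plates. 1 µl of 1 mM compound stock added. 10 µM moenomycin and 2.5% DMSO served as positive and negative controls. After 30 min, drop in fluorescence anisotropy read. Ki derived from Kd and IC50. Same SA enzyme serves all S. aureus strains.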
For orientation: Fluorescence polarisation rises when a labelled molecule tumbles more slowly, as on binding a larger partner.

For assay [10], the system named is Staphylococcus aureus. As to the kind of experiment: Antimicrobial activity against methicillin-resistant Staphylococcus aureus ATCC 33592 after 18 to 24 hrs by alamar blue assay. The class given is functional. The note with it: Staphylococcus aureus, ATCC 33592. The essentials:
as §2

Assay [11] is described as follows: Displacement of fluorescein-labeled moenomycin from Mycobacterium tuberculosis transglycosylase assessed as inhibition of lipid II polymerization after 30 mins by fluorescence anisotropy binding assay. The method, boiled down:
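Full-length bifunctional PBP (10 µg/ml) with 100 nM fluorescein-labelled moenomycin in 10 mM Tris, 100 mM NaCl, pH 8.0; compound added from 1 mM stocks; 30 min incubation, anisotropy decrease read; 10 µM moenomycin and 2.5% DMSO controls. For dose series, Ki derived from probe Kd and IC50.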

Assay [12] relates to Escherichia coli. As to the kind of experiment: Antimicrobial activity against Escherichia coli ATCC […] after 18 to 24 hrs by alamar blue assay. The note with it: Escherichia coli. The class given is functional. The method, boiled down:
as §3

Assay [13] can be described thus: Inhibition of transglycosylase in Staphylococcus aureus isolate NTUH4722 assessed as inhibition of NBD- labelled lipid II polymerization. The method, boiled down:
as §1

Assay [14] deals with Staphylococcus aureus. As to the kind of experiment: Antimicrobial activity against oxacillin- and methicillin-resistant Staphylococcus aureus isolate Sa-OXA-R2 after 18 to 24 hrs by alamar blue assay. Type of assay: functional. The method, boiled down:
as §2

In a further assay the test system is Serratia marcescens. The experiment in a line: Antimicrobial activity against Serratia marcescens ATCC 14756 after 18 to 24 hrs by alamar blue assay. The class given is functional. The note with it: Serratia marcescens, ATCC 14756; read-out: MIC. The essentials:
as §3

The subject of assay [15] is Escherichia coli. The experiment in a line: Displacement of fluorescein-labeled moenomycin from transglycosylase in Escherichia coli ATCC […] assessed as inhibition of lipid II polymerization at 100 uM after 30 mins by fluorescence anisotropy binding assay.
Assay [16] relates to Stenotrophomonas maltophilia. The experiment in a line: Antimicrobial activity against Stenotrophomonas maltophilia ATCC 13637 after 18 to 24 hrs by alamar blue assay. The class given is functional. The note with it: Stenotrophomonas maltophilia, ATCC 13637; read-out: MIC. The essentials:
as §3

In the next assay the test system is Bacillus subtilis. As to the kind of experiment: Antimicrobial activity against Bacillus subtilis ATCC 23857 after 18 to 24 hrs by alamar blue assay. The class given is functional. The method, boiled down: as §3
Another assay relates to Pseudomonas aeruginosa. As to the kind of experiment: Antimicrobial activity against Pseudomonas aeruginosa ATCC 25619 after 18 to 24 hrs by alamar blue assay. Type of assay: functional. The note with it: Pseudomonas aeruginosa, ATCC 25619; read-out: MIC. The method, boiled down: as §3
Another assay has as its system Acinetobacter baumannii. As to the kind of experiment: Antimicrobial activity against Acinetobacter baumannii ATCC 49139 after 18 to 24 hrs by alamar blue assay. The class given is functional. The note with it: Acinetobacter baumannii, ATCC 49139; read-out: MIC. The method, boiled down:
as §3

Assay [17] can be described thus: Inhibition of transglycosylase assessed as inhibition of NBD- labelled lipid II polymerization. The essentials: as §1

Converted amounts (≈) assume the structure as drawn. The source made the active and inactive calls. A value given as a limit tells only on which side of the number the result lay.

For `C=C(C/C=C(\C)CCC=C(C)C)CCC(C)(C)/C=C/CC/C(C)=C/CO[C@@H](COP(=O)(O)O[C@H]1O[C@H](C(N)=O)[C@@](C)(O)[C@H](OC(N)=O)[C@H]1O[C@@H]1O[C@H](CO[C@@H]2O[C@H](CO)[C@@H](O)[C@H](O)[C@H]2O)[C@@H](O[C@@H]2O[C@H](C)[C@@H](O[C@@H]3O[C@H](C(=O)NC4=C(O)CCC4=O)[C@H](O)[C@H](O)[C@H]3O)[C@H](O)[C@H]2NC(C)=O)[C@H](O)[C@H]1NC(C)=O)C(=O)O` [MOENOMYCIN A], the IC50 stood at 34 nM in assay [1]; 50 nM in assay [2]; 34 nM in [4]; 34 nM in assay [5]; 28 nM in [8]; 34 nM in assay [13]. In addition, the MIC90 in the assay on Staphylococcus aureus [3] was 3 µM (≈ 4.75 µg/mL); against Staphylococcus aureus [6], 33 µM (≈ 52.2 µg/mL); in [7], 2.5 µM (≈ 3.96 µg/mL); in the assay on Staphylococcus aureus [10] it was 11 µM (≈ 17.4 µg/mL); in the assay with Escherichia coli [12], 160 µM (≈ 253 µg/mL); with Staphylococcus aureus [14] it was 33 µM (≈ 52.2 µg/mL). The Ki in [9] amounted to 1100 nM; in [11], 9800 nM.
Take `Cc1ccc(C(C)C)c(Oc2cc(Cl)ccc2NC(=O)c2cc(Br)cc(Br)c2O)c1`: the MIC was 16 µg/mL (≈ 28.9 µM) in the assay on Serratia marcescens; 16 µg/mL (≈ 28.9 µM) in assay [16]; under 0.03 µg/mL in the assay on Bacillus subtilis; 16 µg/mL (≈ 28.9 µM) in the assay with Pseudomonas aeruginosa; 16 µg/mL (≈ 28.9 µM) in the assay on Acinetobacter baumannii. The 50% inhibitory concentration (IC50) in [1] was 19600 nM; in [4] it was 19600 nM; in assay [5] it was 19600 nM; in assay [8], 2700 nM; in assay [13], 19600 nM. Further, the MIC90 in the assay on Staphylococcus aureus [3] was 1.8 µM (≈ 0.997 µg/mL); in the assay with Staphylococcus aureus [6] it was 1.8 µM (≈ 0.997 µg/mL); in [7], 3.6 µM (≈ 1.99 µg/mL); in the assay on Staphylococcus aureus [10] it was 1.8 µM (≈ 0.997 µg/mL); in the assay with Escherichia coli [12], over 512 µM; against Staphylococcus aureus [14], 0.45 µM (≈ 0.249 µg/mL). In the assay on Escherichia coli [15], the outcome was inactive. In [17], the IC90 is under 25000 nM.

In general, IC50 refers to the concentration that gives 50% inhibition. By MIC90 is commonly meant the lowest concentration that inhibits either 90% of growth or 90% of the strains tested, depending on the study. Read a high MIC90 as lower susceptibility. Usually Ki stands for a measure of affinity in units of concentration, obtained from inhibition or displacement. In general, MIC refers to the smallest concentration in the dilution series that meets the test's criterion for growth inhibition. The IC90 is the concentration at which the effect reaches the 90% level.
